Drawing on ChEMBL document CHEMBL1129944, “[[(Arylpiperazinyl)alkyl]thio]thieno[2,3-d]pyrimidinone derivatives as high-affinity, selective 5-HT1A receptor ligands” (J Med Chem, 1997), this text covers IC50 for 3 compounds.

pIC50: −log10 of the molar value.

Assay [1] addresses T1, 5-hydroxytryptamine receptor 1A (Rattus norvegicus, UniProt P19327).
T1 sequence (P19327 whole entry): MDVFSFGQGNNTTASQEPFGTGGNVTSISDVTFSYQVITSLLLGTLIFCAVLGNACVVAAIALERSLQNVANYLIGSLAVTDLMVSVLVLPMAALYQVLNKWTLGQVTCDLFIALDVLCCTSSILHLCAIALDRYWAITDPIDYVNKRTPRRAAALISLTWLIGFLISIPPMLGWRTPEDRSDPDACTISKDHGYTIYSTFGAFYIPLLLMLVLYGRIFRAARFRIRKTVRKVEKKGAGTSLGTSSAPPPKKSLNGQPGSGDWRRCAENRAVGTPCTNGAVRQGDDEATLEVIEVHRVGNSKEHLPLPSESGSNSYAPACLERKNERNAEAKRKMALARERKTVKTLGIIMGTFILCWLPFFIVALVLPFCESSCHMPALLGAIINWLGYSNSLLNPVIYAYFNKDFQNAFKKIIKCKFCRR
As to the kind of experiment: In vitro inhibitory concentration against radioligand [3H]8-OH-DPAT binding to 5-hydroxytryptamine 1A receptor in rat hippocampal membrane. It is filed as cell membranes, Hippocampus. In outline:
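Rat hippocampal membranes (male SD rats, ~150 g) were washed in 50 mM Tris-HCl pH 7.4, including 10 min at 37 °C. Incubation buffer contained 4 mM CaCl2 and 10 μM pargyline. Filtered onto GF/B and counted; 50% inhibitory concentration from fitted curves.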

Assay [2] concerns the target 5-hydroxytryptamine receptor 2A (Rattus norvegicus, UniProt P14842). As to the kind of experiment: In vitro inhibitory concentration against radioligand [3H]ketanserin binding to 5-hydroxytryptamine 2A receptor in rat cortical membrane. It is filed as cell membranes. In outline: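 Cortex from male rats (~150 g) was washed in Tris-HCl pH 7.4 and incubated in 50 mM Tris-HCl pH 7.7. [3H]ketanserin 0.7 nM final, 15 min at 37 °C; nonspecific binding with methysergide. Filtration and scintillation counting; concentration inhibiting binding by 50% derived from dose-inhibition curves.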

Assay [3] deals with T2, Serotonin 3 (5-HT3) receptor (Rattus norvegicus, UniProt P35563+Q9JJ16).
T2 sequence (P35563 whole entry): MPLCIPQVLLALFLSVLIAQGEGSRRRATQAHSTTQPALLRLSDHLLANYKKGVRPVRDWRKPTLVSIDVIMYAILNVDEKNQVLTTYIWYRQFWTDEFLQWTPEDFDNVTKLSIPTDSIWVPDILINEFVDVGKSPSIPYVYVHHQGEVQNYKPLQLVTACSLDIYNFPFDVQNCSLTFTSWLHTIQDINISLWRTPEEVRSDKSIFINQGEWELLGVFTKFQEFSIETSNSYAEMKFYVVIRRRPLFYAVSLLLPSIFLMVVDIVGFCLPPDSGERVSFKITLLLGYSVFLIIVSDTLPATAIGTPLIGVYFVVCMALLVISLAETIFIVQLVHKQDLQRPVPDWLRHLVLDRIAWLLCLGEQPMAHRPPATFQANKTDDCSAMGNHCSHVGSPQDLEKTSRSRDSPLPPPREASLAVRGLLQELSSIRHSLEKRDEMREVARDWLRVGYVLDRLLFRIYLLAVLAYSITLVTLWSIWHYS
T2 sequence (Q9JJ16 whole entry): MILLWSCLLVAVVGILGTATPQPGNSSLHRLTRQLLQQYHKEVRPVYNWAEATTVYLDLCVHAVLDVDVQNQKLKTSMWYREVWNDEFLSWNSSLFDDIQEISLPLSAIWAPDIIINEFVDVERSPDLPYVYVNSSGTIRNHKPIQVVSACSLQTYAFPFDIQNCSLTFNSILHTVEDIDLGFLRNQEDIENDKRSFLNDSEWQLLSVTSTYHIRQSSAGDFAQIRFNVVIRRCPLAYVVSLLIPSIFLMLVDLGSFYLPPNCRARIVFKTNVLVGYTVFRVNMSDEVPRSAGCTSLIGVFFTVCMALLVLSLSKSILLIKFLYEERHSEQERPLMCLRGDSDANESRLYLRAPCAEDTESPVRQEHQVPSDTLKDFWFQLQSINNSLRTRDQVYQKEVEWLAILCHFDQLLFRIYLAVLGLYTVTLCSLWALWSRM
As to the kind of experiment: In vitro inhibitory concentration against radioligand [3H]BRL-43694 binding to 5-hydroxytryptamine 3 receptor in rat cortical membrane. It is filed as cell membranes. The method, boiled down:
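Rat cortex was homogenized in 50 mM Hepes-HCl pH 7.5, then incubated in 50 mM Hepes-HCl pH 7.4 with 10 μM pargyline. [3H]-BRL43694 1 nM final, 30 min at 25 °C; nonspecific binding with GR38032 10 μM. Filtration through GF/B, liquid scintillation counting, IC50 from dose-inhibition curves.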

In assay [4] the target is D(1A) dopamine receptor (Rattus norvegicus, UniProt P18901). Put plainly: In vitro inhibitory concentration against radioligand [3H]SCH-23390 binding to Dopamine receptor D1 in rat striatal membrane. It is filed as cell membranes, Striatum. In outline:
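Rat striatal membranes were incubated in 50 mM Tris-HCl pH 7.1 containing 10 μM pargyline, 120 mM NaCl, 5 mM KCl, 2 mM CaCl2, 1 mM MgCl2 and 0.1% ascorbic acid. [3H]SCH23390 0.4 nM final, 15 min at 37 °C; nonspecific binding with (-)-cis-flupentixol 10 μM. Filtered and counted; IC50 by curve analysis.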

Assay [5] concerns the target D(2) dopamine receptor (Rattus norvegicus, UniProt P61169). As to the kind of experiment: In vitro inhibitory concentration against radioligand [3H]spiperone binding to Dopamine receptor D2 in rat striatal membrane. It is filed as cell membranes, Striatum. The method, boiled down:
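Rat striatum was used, with incubation buffer 50 mM Tris-HCl pH 7.1 plus pargyline 10 μM, NaCl 120 mM, KCl 5 mM, CaCl2 2 mM, MgCl2 1 mM and 0.1% ascorbic acid. [3H]spiperone 0.2 nM final, 15 min at 37 °C; (-)sulpiride 100 μM defined nonspecific binding. GF/B filtration, scintillation counting, IC50 from fitted curves.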

Chain of 5-hydroxytryptamine receptor 2A (P14842 whole entry): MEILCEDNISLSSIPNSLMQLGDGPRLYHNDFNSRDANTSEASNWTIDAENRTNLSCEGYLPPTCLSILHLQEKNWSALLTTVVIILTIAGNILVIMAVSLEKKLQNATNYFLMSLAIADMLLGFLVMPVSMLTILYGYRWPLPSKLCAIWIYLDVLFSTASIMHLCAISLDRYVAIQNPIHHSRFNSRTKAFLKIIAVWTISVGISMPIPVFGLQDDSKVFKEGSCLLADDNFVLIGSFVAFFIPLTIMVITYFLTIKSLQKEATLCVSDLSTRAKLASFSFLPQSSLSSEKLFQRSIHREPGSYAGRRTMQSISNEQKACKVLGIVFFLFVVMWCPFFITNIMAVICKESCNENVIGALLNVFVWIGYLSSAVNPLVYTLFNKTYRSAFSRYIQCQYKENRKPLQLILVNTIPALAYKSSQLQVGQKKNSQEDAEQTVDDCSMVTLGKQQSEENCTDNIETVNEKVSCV

The pIC50 is the IC50 on a negative log10 scale, so that one unit is a factor of ten. High values mean a small IC50, low ones a large IC50. In the case of `COc1ccccc1C1CCN(CCCSc2nc3sc(C)c(C)c3c(=O)n2N)CC1`, the pIC50 was 9.10 in assay [1]; 6.52 in assay [2]; 6.22 in assay [3]; 6.10 in assay [4]; 7.00 in assay [5].
For `COc1ccccc1N1CCN(CCCSc2nc3sc(C)c(C)c3c(=O)n2N)CC1`, in that order: 9.52, 6.52, 6.10, 6.40 and 7.22.
Turning to `Cc1sc2nc(SCCCN3CCN(c4ncccn4)CC3)n(N)c(=O)c2c1C`, the pIC50 was 8.17 in assay [1]; 6.00 in assay [2]; 7.70 in assay [3]; 6.22 in assay [4]; 5.70 in assay [5].
